Assays:
[1] = Thermodynamic aqueous solubility of the compound in water by nitrogen detection method; format: physicochemical; conditions: buffer
In short: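 Thermodynamic solubility in water, reported in μg/mL.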

[2] = tested on: Liver; test: Half life in CD-1 mouse liver microsomes at 1 uM in presence of NADPH by LC-MS/MS analysis; format: ADME, microsome
In short: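 Half-life measured by incubation in mouse liver microsomes.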

[3] = organism: Homo sapiens; test: Inhibition of Rho/MRTF/SRF pathway in human primary dermal fibroblasts assessed as inhibition of TGF-beta-stimulated ACTA2 gene expression by measuring ACTA2 mRNA level at 10 uM after 24 hrs by qRT-PCR method relative to control; parameters: scale not given: the % may be the effect or the level left
In short: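 Primary human dermal fibroblasts stimulated with TGF-β and treated with compound at 10 μM for 24 h. ACTA2 mRNA was measured by qPCR and expressed as percent of control, mean of n=3.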

[4] = Inhibition of Rho/MRTF/SRF pathway (unknown origin) expressed in HEK293T cells assessed as reduction in Galpha12-stimulated MRTF-selective SRE.L promoter-driven luciferase activity after overnight incubation by luminescence assay; format: cell-based, Homo sapiens
In short: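 Signal was stimulated with Gα12 and luciferase activity was read. IC50 in μM is the mean of n ≥ 3.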

[5] = tested on: Mus musculus; test: Antifibrotic activity in C57BL/6 mouse bleomycin-induced dermal fibrosis model assessed as inhibition ofhydroxyproline content at 50 mg/kg, po qd for 2 weeks relative to control; format: functional; conditions: C57BL/6, po, 336 h
In short: (§1)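 Three groups of mice (n=8) dosed daily for 14 days. The groups were: intracutaneous PBS; intracutaneous bleomycin plus vehicle by oral gavage; intracutaneous bleomycin plus test compound at 50 mg/kg by oral gavage. Read-outs were dermal thickness and skin hydroxyproline content. Each is given as the reduction of the bleomycin-induced increase.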

[6] = AUC (0 to 7 hrs) in CD-1 mouse at 20 mg/kg, po administered via gavage as single dose by LC-MS/MS analysis; format: ADME, organism-based; parameters: time < 7 hr, dose 20 mg/kg, route oral; conditions: in vivo
In short: (§2)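 Mice dosed once, by intraperitoneal injection at 10 mg/kg or by oral gavage at 20 mg/kg. AUC is estimated from the plasma concentration curve over 0–7 h and is expressed as hr.ng/mL.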

[7] = AUC (0 to 7 hrs) in CD-1 mouse at 10 mg/kg, ip administered as single dose by LC-MS/MS analysis; format: ADME, organism-based; parameters: dose 10 mg/kg, time < 7 hr, route intraperitoneal; conditions: in vivo; in short: as §2
[8] = Plasma concentration in CD-1 mouse at 10 mg/kg, ip or 20 mg/kg, po administered via gavage as single dose measured at 7 hrs post dose by LC-MS/MS analysis; format: ADME, organism-based
In short: (§3)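 Plasma concentration in μM after a single dose in mice (IP 10 mg/kg or PO gavage 20 mg/kg), sampled at 0.5 h and at 7 h post-dose.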

[9] = tested on: Mus musculus; test: Antifibrotic activity in C57BL/6 mouse bleomycin-induced dermal fibrosis model assessed as inhibition of dermal thickness at 50 mg/kg, po qd for 2 weeks by Masson's trichrome staining based microscopic method relative to control; format: functional; conditions: C57BL/6, po, 336 h; in short: as §1
[10] = Plasma concentration in CD-1 mouse at 10 mg/kg, ip or 20 mg/kg, po administered via gavage as single dose measured at 0.5 hrs post dose by LC-MS/MS analysis; format: ADME, organism-based; in short: as §3
[11] = tested on: Liver; test: Drug metabolism in CD-1 mouse liver microsomes assessed as 5,5-difluoro-1-(3-(furan-2-yl)benzoyl)piperidine-3-carboxylic acid formation at 20 uM after 3 mins in presence of NADPH by LC-MS/MS analysis; format: ADME, microsome; conditions: 0.05 h
[12] = tested on: Liver; test: Drug metabolism in CD-1 mouse liver microsomes assessed as oxidative metabolism at 20 uM after 3 mins in presence of NADPH by LC-MS/MS analysis; format: ADME, microsome; conditions: 0.05 h
[13] = tested on: Liver; test: Drug level in CD-1 mouse liver microsomes treated with CCG-222740 at 20 uM after 3 mins in presence of NADPH by LC-MS/MS analysis; format: ADME, microsome; conditions: 0.05 h

Row | Structure (SMILES) | t1/2 [2] [min] | IC50 [4] [nM] | further results
1 | O=C(Nc1ccc(Cl)cc1)C1CN(C(=O)c2cncc(-c3ccncc3)c2)CC(F)(F)C1 (configuration not stated) | 7.7 | 1200 | Therm_solubility [1]: 62 µg/mL; Activity [3]: 190%
2 | O=C(Nc1ccc(Cl)cc1)C1CCCN(C(=O)c2csc(-c3ccco3)n2)C1 (configuration not stated) | – | 6200 | –
3 | CC1(C(=O)Nc2ccc(Cl)cc2)CCCN(C(=O)c2cccc(-c3ccco3)c2)C1 (configuration not stated) | 0.84 | 550 | –
4 | O=C(Nc1ccc(Cl)cc1)C1CN(C(=O)c2cccc(-c3ccncc3)c2)CC(F)(F)C1 (configuration not stated) | 7.8 | 550 | Therm_solubility [1]: 23.1 µg/mL; Activity [3]: 31%; inhibition in vivo at 50 mg/kg [5]: 62%; AUC(0-t) at 7 h [6]: 33700 ng·h/mL; AUC(0-t) at 7 h [7]: 15300 ng·h/mL; concentration at 7 h [8]: 2.4 µM; inhibition in vivo at 50 mg/kg [9]: 55%; concentration at 0.5 h [10]: 14.4 µM
5 | O=C(Nc1ccc(Cl)cc1)C1CCCN(C(=O)c2cnc(-c3ccco3)s2)C1 (configuration not stated) | – | 5800 | –
6 | COC(=O)NC1CC(C(=O)Nc2ccc(Cl)cc2)CN(C(=O)c2cccc(-c3ccco3)c2)C1 (configuration not stated) | – | 5000 | –
7 | O=C1CC(C(=O)Nc2ccc(Cl)cc2)CN(C(=O)c2cccc(-c3ccco3)c2)C1 (configuration not stated) | – | 3900 | –
8 | CN(C)C1CC(C(=O)Nc2ccc(Cl)cc2)CN(C(=O)c2cccc(-c3ccco3)c2)C1 (configuration not stated) | 3.3 | 5800 | –
9 | O=C(Nc1ccc(Cl)cc1)C1CN(C(=O)c2cccc(-c3ccccn3)c2)CC(F)(F)C1 (configuration not stated) | 9.5 | 1000 | Therm_solubility [1]: 3.9 µg/mL; Activity [3]: 37%
10 | O=C(Nc1ccc(Cl)cc1)C1CCCN(C(=O)c2cccc(-n3cccn3)c2)C1 (configuration not stated) | 1.7 | 2900 | –
11 | O=C(Nc1ccc(Cl)cc1)C1CN(C(=O)c2cccc(-c3cncnc3)c2)CC(F)(F)C1 (configuration not stated) | – | 3200 | –
12 | O=C(Nc1ccc(Cl)cc1)C1CN(C(=O)c2cccc(-n3cccn3)c2)CC(F)(F)C1 (configuration not stated) | 4.8 | 680 | Therm_solubility [1]: 23 µg/mL; Activity [3]: 140%
13 | O=C(c1cccc(-c2ccco2)c1)N1CCCC(COc2ccc(Cl)cc2)C1 (configuration not stated) | 1.8 | 810 | –
14 | O=C(Nc1ccc(Cl)cc1)C1CCCN(C(=O)c2cc(-c3ccco3)ncn2)C1 (configuration not stated) | – | 15300 | –
15 | CC(=O)NC1CC(C(=O)Nc2ccc(Cl)cc2)CN(C(=O)c2cccc(-c3ccco3)c2)C1 (configuration not stated) | – | 5000 | –
16 | O=C(Nc1ccc(Cl)cc1)C1CCCN(C(=O)c2cc(-c3ccco3)on2)C1 (configuration not stated) | – | 6800 | –
17 | CN(C(=O)C1CCCN(C(=O)c2cccc(-c3ccco3)c2)C1)c1ccc(Cl)cc1 (configuration not stated) | – | 8600 | –
18 | O=C(Nc1ccc(Cl)cc1)C1CN(C(=O)c2cccc(-c3ccco3)c2)CC(F)(F)C1 (configuration not stated) | 4.9 | 600 | Therm_solubility [1]: 2.3 µg/mL; Activity [3]: 9.3%; Drug metabolism [11]: Metabolite_Detected; AUC(0-t) at 7 h [7]: 9200 ng·h/mL
19 | O=C(Nc1ccc(Cl)cc1)C1CN(C(=O)c2cccc(-c3ccco3)c2)CCO1 (configuration not stated) | – | 3100 | –
20 | O=C(Nc1ccc(Cl)cc1)C1CN(C(=O)c2cc(-c3ccco3)ccn2)CC(F)(F)C1 (configuration not stated) | 2.5 | 7100 | –

Row | Structure (SMILES) | t1/2 [2] [min] | IC50 [4] [nM] | further results
21 | CC(=O)N1CCN(C(=O)c2cccc(-c3ccco3)c2)CC1C(=O)Nc1ccc(Cl)cc1 (configuration not stated) | – | 21000 | –
22 | O=C(Nc1ccc(Cl)cc1)C1CCCN(C(=O)c2cncc(-c3ccco3)c2)C1 (configuration not stated) | < 3 | 2900 | –
23 | Cn1cncc1-c1cccc(C(=O)N2CC(C(=O)Nc3ccc(Cl)cc3)CC(F)(F)C2)c1 (configuration not stated) | 16 | 370 | Therm_solubility [1]: 14.9 µg/mL; Activity [3]: 110%
24 | O=C(Nc1ccc(Cl)cc1)C1CCCN(C(=O)c2cc(-c3ccco3)ccn2)C1 (configuration not stated) | < 3 | 1900 | –
25 | O=C(Nc1ccc(Cl)cc1)C1CN(C(=O)c2cccc(-c3cccnc3)c2)CC(F)(F)C1 (configuration not stated) | < 3 | 900 | –
26 | O=C(Nc1ccc(Cl)cc1)C1CCCN(C(=O)c2cccc(-c3cn[nH]c3)c2)C1 (configuration not stated) | 5.6 | 3000 | Activity [3]: 73%
27 | O=C(Nc1ccc(Cl)cc1)C1CCCN(C(=O)c2cccc(-c3cc[nH]n3)c2)C1 (configuration not stated) | 3.4 | 920 | –
28 | O=C(Nc1ccc(Cl)cc1)C1CN(C(=O)c2cncc(-c3ccco3)c2)CC(F)(F)C1 (configuration not stated) | 3 | 3500 | –
29 | O=C(c1cccc(-c2ccco2)c1)N1CCCC(F)(C(=O)Nc2ccc(Cl)cc2)C1 (configuration not stated) | 2.8 | 800 | –
30 | O=C(Nc1ccc(Cl)cc1)C1CN(C(=O)c2cccc(-c3ncccn3)c2)CC(F)(F)C1 (configuration not stated) | 11.9 | 3000 | Therm_solubility [1]: 75.4 µg/mL; Activity [3]: 65%
31 | O=C(Nc1ccc(Cl)cc1)C1CN(C(=O)c2cccc(-c3ncc[nH]3)c2)CC(F)(F)C1 (configuration not stated) | – | 5500 | –
32 | O=C(Nc1ccc(Cl)cc1)C1CCCN(C(=O)c2cccc(-n3ccnc3)c2)C1 (configuration not stated) | – | 5200 | –
33 | COC(=O)N1CCN(C(=O)c2cccc(-c3ccco3)c2)CC1C(=O)Nc1ccc(Cl)cc1 (configuration not stated) | – | 2700 | –
34 | O=C(Nc1ccc(Cl)cc1)C1CCCN(C(=O)c2cccc(-c3ccco3)c2)C1 (configuration not stated) | 1.6 | 640 | Therm_solubility [1]: 13.4 µg/mL; Activity [3]: 37%; Drug metabolism [12]: Metabolite_Detected; AUC(0-t) at 7 h [7]: 1200 ng·h/mL
35 | O=C(Nc1ccc(Cl)cc1)C1CN(C(=O)c2cccc(-c3cn[nH]c3)c2)CC(F)(F)C1 (configuration not stated) | 13 | 4500 | –
36 | O=C(Nc1ccc(Cl)cc1)C1CCCN(C(=O)c2cc(-c3ccco3)[nH]n2)C1 (configuration not stated) | – | 5300 | –
37 | O=C(Nc1ccc(Cl)cc1)C1CN(C(=O)c2cc(F)cc(-c3ccncc3)c2)CC(F)(F)C1 (configuration not stated) | 6.9 | 530 | Therm_solubility [1]: 9.8 µg/mL; Activity [3]: 14%; AUC(0-t) at 7 h [6]: 36400 ng·h/mL; AUC(0-t) at 7 h [7]: 26700 ng·h/mL; concentration at 7 h [8]: 1.3 µM; concentration at 0.5 h [10]: 13.2 µM
38 | C=C1CC(C(=O)Nc2ccc(Cl)cc2)CN(C(=O)c2cccc(-c3ccco3)c2)C1 (configuration not stated) | 1.4 | 98 | Activity [3]: 9.5%
39 | O=C(O)C1CN(C(=O)c2cccc(-c3ccco3)c2)CC(F)(F)C1 (configuration not stated) | – | – | Drug metabolism [13]: Metabolite_Detected
40 | O=C(NC1CCCN(C(=O)c2cccc(-c3ccco3)c2)C1)c1ccc(Cl)cc1 (configuration not stated) | – | 4900 | –
